Measured values taken from PMC7392586 (Circulation, 2020).
“And” between values parts separate entries of the source, which are not always exact repeats. Identical values can stand only once. Like-named read-outs stand apart in the source and are kept apart here.

What was measured:
[1] = tested on: ADP-induced platelet aggregation in platelet-rich plasma; assay: Light transmittance aggregometry; assay type: in vivo, human; details: for %IPA using LTA with ADP 20 µmol/L: at 30 minutes (primary endpoint), mean±SD
[2] = tested on: ADP-induced platelet aggregation in whole blood; assay: Multiple electrode aggregometry; assay type: in vivo, human; details: % of patients
Method in brief: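 STEMI patients not previously given a P2Y12 inhibitor. Hirudin-anticoagulated whole blood drawn at baseline and at 15 min, 30 min, 1, 2, 3 and 4–6 h after the study drug (bolus completion or oral ingestion); done at 2 centres. Blood diluted 1:2 in 0.9% NaCl, ADP-stimulated, aggregation recorded 6 min; AUC units. High residual reactivity: >46 U; percent of patients.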

[3] = tested on: ADP-induced platelet aggregation in whole blood; details: cited from earlier work; for mean platelet inhibition before the end of infusion / patients achieving 100% platelet inhibition: part 2 of the trial; for mean platelet inhibition before the end of infusion: cangrelor 4 μg/kg/min
[4] = tested on: platelet reactivity (P2Y12 reaction units); details: cited from earlier work; for HRPR (VerifyNow, cutoff PRU >208): 15 STEMI patients pretreated with ticagrelor
[5] = tested on: platelet reactivity index; details: CANTIC study; cited from earlier work
[6] = tested on: platelet function; details: 16 cardiac arrest survivors with STEMI, cited from earlier work
[7] = tested on: platelet inhibition; details: pharmacodynamic data on cangrelor; cited from earlier work

Molecule: CSCCNc1nc(SCCC(F)(F)F)nc2c1ncn2[C@@H]1O[C@H](COP(=O)(O)OP(=O)(O)C(Cl)(Cl)P(=O)(O)O)[C@@H](O)[C@H]1O [Cangrelor]
- %IPA using LTA with ADP 20 µmol/L [1]: 34.1±22.5%
- High residual platelet reactivity: AUC>46 using ADPtest (Multiplate) ([2]; at 15 minutes): 8.6%
- High residual platelet reactivity: AUC>46 using ADPtest (Multiplate) ([2]; at 30 minutes): ≈ 14%
- High residual platelet reactivity: AUC>46 using ADPtest (Multiplate) ([2]; at 2 hours): ≈ 14%
- mean IPA ([3]; infusion 4 μg/kg/min for up to 69 hours, at 24 hours, 14 patients with unstable angina or non–Q-wave MI, whole blood impedance aggregometry, ADP 3 μmol/L): 98.7±2.1%
- mean %IPA ([3]; infusion at 4 μg/kg/min, elective or urgent PCI, impedance aggregometry in heparinized blood, ADP 3 μmol/L): 99%
- mean platelet inhibition before the end of infusion [3]: 100%
- patients achieving 100% platelet inhibition [3]: 95%
- patients with PRU higher than 208 U during drug infusion ([4]; CANTIC study): No patient
- HRPR (VerifyNow, cutoff PRU >208) ([4]; at 15 minutes): 6.7%
- HRPR (VerifyNow, cutoff PRU >208) ([4]; at 1 hour): 0%
- HRPR rate (VerifyNow, cutoff PRU >208) ([4]; at the time of balloon inflation, 50 STEMI patients): 10%
- nonresponders at vasodilator-stimulated phosphoprotein assay during drug infusion [5]: 3 out of 22
- platelet function, median (Multiplate Analyzer) ([6]; targeted temperature management, interquartile range 10 to 25): 18 U
- HRPR (Multiplate Analyzer, <46 U cutoff) [6]: none had HRPR
- degree of platelet inhibition [7]: > 80%

Molecule: CC(=O)Oc1cc2c(s1)CCN(C(C(=O)C1CC1)c1ccccc1F)C2 (stereo not shown) [Chewed Prasugrel, Prasugrel]
- %IPA using LTA with ADP 20 µmol/L [1]: 10.5±11.0%

Molecule: CC(=O)Oc1cc2c(s1)CCN(C(C(=O)C1CC1)c1ccccc1F)C2 (stereo not shown) [Integral Prasugrel, Prasugrel]
- %IPA using LTA with ADP 20 µmol/L [1]: 6.3±11.4%

Molecule: CCCCS(=O)(=O)N[C@@H](Cc1ccc(OCCCCC2CCNCC2)cc1)C(=O)O [Tirofiban]
- %IPA using LTA with ADP 20 µmol/L [1]: 95.0±8.9% and 95.0±9.0%
- HRPR rates (platelet aggregation >59% at LTA after ADP 20 µmol/L) ([1]; during drug infusion / within the first 2 hours): No patient

B1: abciximab (antibody, chains of the INN, looked up, V domains shown)
VH: EVQLQQSGTVLARPGASVKMSCEASGYTFTNYWMHWVKQRPGQGLEWIGAIYPGNSDTSYIQKFKGKAKLTAVTSTTSVYMELSSLTNEDSAVYYCTLYDGYYVFAYWGQGTLVTVSA
VL: EIVLTQSPVTLSVTPGDSVSLSCRASRDISNNLHWFQQTSHESPRLLIKYASQSMSGIPSRFSGSGSGTDFTLSINSVETEDFGMYFCQQTNSWPYTFGGGTKLEIK
modifications: Fab
- mean platelet inhibition before the end of infusion [3]: 100%
- patients achieving 100% platelet inhibition [3]: 100%
